The subject of experiment [1] is Saccharomyces cerevisiae. Nature of the experiment: DNA damaging activity against rad 6 DNA repair gene deficient Saccharomyces cerevisiae mutant assessed as drug level required to produce 12 mm zone of inhibition well after 48 hrs. The class given is functional. The essentials:
(§1)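 Yeast agar-well diffusion assay: test material in a 100 μl well, incubated 48 h at 37°. IC12 is the concentration in μg/ml giving a 12 mm diameter zone of inhibition around the well. Reported values are averages of 2 or 3 determinations.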

Experiment [2] relates to Saccharomyces cerevisiae. Briefly: DNA damaging activity against rad 52 DNA repair gene deficient Saccharomyces cerevisiae mutant assessed as drug level required to produce 12 mm zone of inhibition after 48 hrs. The class given is functional. An outline of the steps: as §1
In experiment [3] the test system is Saccharomyces cerevisiae. Nature of the experiment: DNA damaging activity against rad 52 DNA repair gene/topoisomerase 1 deficient Saccharomyces cerevisiae mutant assessed as drug level required to produce 12 mm zone of inhibition well after 48 hrs. Format: functional. An outline of the steps: as §1
For experiment [4], the target named is DNA topoisomerase 2-alpha (Homo sapiens, UniProt P11388). Nature of the experiment: Inhibition of DNA topoisomerase 2 assessed as bacteriophage P4 DNA unknotting after 30 mins.
For experiment [5], the system named is Saccharomyces cerevisiae. Briefly: DNA damaging activity against wild type Saccharomyces cerevisiae expressing rad DNA repair gene assessed as drug level required to produce 12 mm zone of inhibition after 48 hrs. The class given is functional. An outline of the steps:
as §1

In experiment [6] the test system is Saccharomyces cerevisiae. Briefly: Antifungal activity against rad 6 DNA repair gene deficient Saccharomyces cerevisiae mutant at 500 ug/ml. The class given is functional. The conditions noted are these: read-out: IZ. The essentials: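 Yeast well-diffusion assay against the rad 6 DNA-repair-deficient Saccharomyces cerevisiae strain. Sample is applied at the stated concentration (μg/ml) to a 100 μl well. Plates are incubated 48 h at 37°. Read-out is the diameter of the zone of inhibition, in mm.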

Chain of DNA topoisomerase 2-alpha (P11388 whole entry): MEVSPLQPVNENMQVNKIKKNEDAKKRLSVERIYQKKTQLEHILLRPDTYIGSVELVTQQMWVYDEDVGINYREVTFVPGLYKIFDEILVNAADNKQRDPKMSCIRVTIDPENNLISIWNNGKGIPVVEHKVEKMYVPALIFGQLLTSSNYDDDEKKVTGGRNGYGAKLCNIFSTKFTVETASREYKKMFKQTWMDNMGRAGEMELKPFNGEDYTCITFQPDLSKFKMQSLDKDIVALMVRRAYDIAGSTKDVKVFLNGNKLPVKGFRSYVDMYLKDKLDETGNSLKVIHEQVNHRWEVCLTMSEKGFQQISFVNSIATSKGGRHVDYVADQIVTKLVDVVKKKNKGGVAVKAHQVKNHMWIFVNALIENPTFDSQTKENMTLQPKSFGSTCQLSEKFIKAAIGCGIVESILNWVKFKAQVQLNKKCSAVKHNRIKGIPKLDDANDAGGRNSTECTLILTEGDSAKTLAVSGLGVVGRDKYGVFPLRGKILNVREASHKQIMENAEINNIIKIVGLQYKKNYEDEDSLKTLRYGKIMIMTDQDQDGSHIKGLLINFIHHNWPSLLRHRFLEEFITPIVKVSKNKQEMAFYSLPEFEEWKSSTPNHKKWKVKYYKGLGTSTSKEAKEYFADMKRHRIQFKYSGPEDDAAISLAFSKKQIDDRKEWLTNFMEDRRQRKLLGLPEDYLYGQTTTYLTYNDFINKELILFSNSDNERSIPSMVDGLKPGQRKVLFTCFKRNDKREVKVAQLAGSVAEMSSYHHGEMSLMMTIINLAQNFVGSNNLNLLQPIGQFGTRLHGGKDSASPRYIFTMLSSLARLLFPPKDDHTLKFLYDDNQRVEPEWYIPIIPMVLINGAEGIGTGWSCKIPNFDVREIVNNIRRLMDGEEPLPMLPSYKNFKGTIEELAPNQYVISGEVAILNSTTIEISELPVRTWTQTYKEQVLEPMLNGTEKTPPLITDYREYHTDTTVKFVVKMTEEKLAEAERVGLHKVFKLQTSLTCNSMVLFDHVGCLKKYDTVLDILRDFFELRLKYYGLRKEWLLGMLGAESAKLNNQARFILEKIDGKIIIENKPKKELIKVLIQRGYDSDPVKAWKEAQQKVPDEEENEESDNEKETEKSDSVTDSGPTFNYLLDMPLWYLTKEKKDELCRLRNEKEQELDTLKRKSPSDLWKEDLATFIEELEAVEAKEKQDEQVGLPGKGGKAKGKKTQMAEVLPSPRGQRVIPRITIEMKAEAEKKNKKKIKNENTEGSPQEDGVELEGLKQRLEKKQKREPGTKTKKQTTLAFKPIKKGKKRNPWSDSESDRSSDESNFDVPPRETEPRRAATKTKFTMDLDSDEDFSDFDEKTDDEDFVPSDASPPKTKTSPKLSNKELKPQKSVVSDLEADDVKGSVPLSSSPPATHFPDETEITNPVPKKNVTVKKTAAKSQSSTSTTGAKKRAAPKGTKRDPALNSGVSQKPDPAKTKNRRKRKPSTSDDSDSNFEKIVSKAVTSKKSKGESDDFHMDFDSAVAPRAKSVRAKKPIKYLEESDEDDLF

Regarding `COC1=C(N)C(=O)c2nc(-c3nc(C(=O)O)c(C)c(-c4ccc(OC)c(OC)c4O)c3N)ccc2C1=O` [STREPTONIGRIN], the results for the Activity in the experiment on Saccharomyces cerevisiae [1], with Saccharomyces cerevisiae [2] and in the experiment on Saccharomyces cerevisiae [3] were 2.4 µg/mL, 0.4 µg/mL and under 0.4 µg/mL, respectively.

Consider `O=C1c2ccc(O)cc2-c2c3c(cc4ccnc1c24)OCO3`, for which the Activity in the experiment with Saccharomyces cerevisiae [2] is 295 µg/mL; in the experiment on Saccharomyces cerevisiae [3], 72 µg/mL. For the same compound, the IC50 in experiment [4] is 42.9 µM.

Take `COc1cc2c(cc1OC)-c1c(OC)c(OC)cc3ccnc(c13)C2=O` [OXOGLAUCINE]: the Activity in the experiment with Saccharomyces cerevisiae [1], in the experiment on Saccharomyces cerevisiae [2], in the experiment on Saccharomyces cerevisiae [3] and with Saccharomyces cerevisiae [5] was over 500 µg/mL throughout.

For `COc1c(OC)c2c3c(nccc3c1OC)C(=O)c1ccccc1-2` [HOMOMOSCHATOLINE], the Activity with Saccharomyces cerevisiae [1], in the experiment with Saccharomyces cerevisiae [2] and in the experiment on Saccharomyces cerevisiae [3] was over 500 µg/mL in each case.

In the case of `COc1cc2ccnc3c2c(c1OC)-c1ccccc1C3=O` [LYSICAMINE], the Activity in the experiment on Saccharomyces cerevisiae [1] was over 500 µg/mL; in the experiment with Saccharomyces cerevisiae [2], 300 µg/mL; in the experiment with Saccharomyces cerevisiae [3] it was 390 µg/mL.

For `COc1c(OC)c2c3c(nccc3c1OC)C(=O)c1cc3c(cc1-2)OCO3` [OXOPHOEBINE], the Activity was 4.7 µg/mL in the experiment with Saccharomyces cerevisiae [1], 6.4 µg/mL in the experiment on Saccharomyces cerevisiae [2], 2.6 µg/mL with Saccharomyces cerevisiae [3] and over 500 µg/mL in the experiment on Saccharomyces cerevisiae [5].

On to `O=C1c2ccccc2-c2c3c(cc4ccnc1c24)OCO3` [LIRIODENINE], for which the Activity with Saccharomyces cerevisiae [2] worked out at 16.7 µg/mL; in the experiment on Saccharomyces cerevisiae [5], 500 µg/mL. The zone of inhibition at 500 µg/mL in the experiment with Saccharomyces cerevisiae [6] was found to be 15 mm.

For `CC[C@@]1(O)C(=O)OCc2c1cc1n(c2=O)Cc2cc3ccccc3nc2-1` [CAMPTOTHECIN], the Activity in the experiment on Saccharomyces cerevisiae [1] was 8.7 µg/mL; in the experiment on Saccharomyces cerevisiae [2], 0.6 µg/mL; in the experiment on Saccharomyces cerevisiae [3] it was over 20 µg/mL.

On to `COc1ccc2c(c1)-c1c3c(cc4ccnc(c14)C2=O)OCO3`, for which the Activity with Saccharomyces cerevisiae [2] was determined as 214 µg/mL; with Saccharomyces cerevisiae [3] it was 113 µg/mL. Further, the IC50 in experiment [4] is 81.9 µM.
